Laboratory results as given in article PMC2964879 (Biochemistry, 2010).
In brackets after ≈: the same amount, converted by molar mass.

How the values were obtained:
MbtA = settings: cited from earlier work
[1] = tested on: coupling enzymes inorganic pyrophosphatase and purine nucleoside phosphorylase; assay: Counter-test on the coupling enzymes of the continuous assay; format: biochemical; settings: 200 μM; data not shown
BasE [2] = biological target: T1, BasE (Acinetobacter baumannii, UniProt A0A0D5YGP3); assay: Kinetic inhibition experiments with the continuous coupled assay; format: biochemical, A. baumannii ATCC17978
EntE = settings: cited from earlier work
A. baumannii = assay: Antibacterial activity; format: cell-based
holo-BasF = assay: ESI-TOF mass spectrometry of aryl acid loading onto holo-BasF by BasE; format: biochemical, A. baumannii AB900; settings: 50 μM holo-BasF, 200 nM BasE, 250 μM aryl acid, 16 hours
Procedure, shortened: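 His-tagged BasF from A. baumannii AB900, expressed in E. coli, made holo in vitro with Sfp and CoA, then anion-exchange purified. Apo- and holo-BasF in the same buffer were reference samples. Samples were diluted in 50:50 water:acetonitrile with 0.1% formic acid and injected directly for ESI-TOF MS.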

BasE [3] = biological target: T1, BasE; settings: for specificity constant, fold lower than DHB / kcat, fold decrease relative to DHB: relative to DHB; for KM, fold change relative to DHB: relative to DHB (increase in KM)
BasE [4] = biological target: T1, BasE; assay: Fluorescence polarization displacement assay, BasE-AB900; format: binding, A. baumannii AB900; settings: read-out: KD (FP) of the fluorescent probe
BasE [5] = biological target: T1, BasE; assay: Fluorescence polarization displacement assay, BasE-ATCC; format: binding, A. baumannii ATCC17978; settings: read-out: KD (FP) of the fluorescent probe
BasE [6] = settings: read-out: dissociation constant Kia; nonvaried substrate in eq 2; cited from earlier work
BasE [7] = settings: ATP-PPi exchange, saturating ATP; cited from earlier work

For Nc1nc(-c2ccccc2)nc2c1ncn2[C@@H]1O[C@H](COS(=O)(=O)NC(=O)c2ccccc2O)[C@@H](O)[C@H]1O [5′-O-[N-(2-hydroxybenzoyl)sulfamoyl]-2-phenyladenosine], the binding constant (MbtA) is listed as “subnanomolar”.

With O=C(O)c1cc(-c2ccccc2)nc2c1cnn2Cc1ccncc1 [Compound 8, 6-phenyl-1-(pyridin-4-ylmethyl)-1H-pyrazolo[3,4-b]pyridine-4-carboxylic acid] the “inhibition of the coupling enzymes” value [1] was “did not inhibit”, the “modality of inhibition with respect to DHB and ATP” value (BasE [2]) was “competitive inhibition with respect to both substrates” and the slow binding inhibition (BasE [2]; 10 min pre-incubation at 25 °C, data not shown) was “did not exhibit slow binding inhibition”.

For Nc1ncnc2c1ncn2[C@@H]1O[C@H](COS(=O)(=O)NC(=O)c2cccc(O)c2O)[C@@H](O)[C@H]1O [Compound 5, 5′-O-[N-(2,3-dihydroxybenzoyl)sulfamoyl]adenosine], the “inhibition of EntE (inhibition and dissociation constants, in words)” value (EntE) is given as “slow tight-binding picomolar inhibitors” and the “antibacterial activity against A. baumannii” value (A. baumannii; unpublished results, D. Wilson and C. Aldrich) is given as “do not possess any antibacterial activity”.

With O=C(O)c1cccc(O)c1 [Compound 3-HBA, 3-hydroxy benzoic acid] the loading (holo-BasF) was “partial” and the “specificity constant, fold lower than DHB” value (BasE [3]) was 60 fold.

For CCCCCCCCCCCCc1cn(-c2nc(N)c3ncn([C@@H]4O[C@H](COS(=O)(=O)NC(=O)c5ccccc5O)[C@@H](O)[C@H]4O)c3n2)nn1 [Compound 7, 2-(4-n-dodecyl-1,2,3-triazol-1-yl)-5′-O-[N-(2-hydroxybenzoyl)sulfamoyl]adenosine], the MIC (A. baumannii; Acinetobacter baumannii) was roughly 15 µM (≈ 10.5 µg/mL) and the antibacterial activity (A. baumannii; iron replete conditions) was “inactive”.

For O=C(O)c1ccccc1O [SAL, 2-hydroxybenzoic acid], the loading (holo-BasF) was “partial”, the “kcat, fold decrease relative to DHB” value (BasE [3]) was roughly 3 fold and the “specificity constant, fold lower than DHB” value (BasE [3]) was “approximately 6 fold”. The “KM, fold change relative to DHB” value (BasE [3]) was “approximately 2 fold”.

For Nc1ncnc2c1ncn2[C@@H]1O[C@H](COP(=O)(O)OP(=O)(O)OP(=O)(O)O)[C@@H](O)[C@H]1O [ATP], the kcat (BasE [3]; substrate of BasE, coupled assay, 25 °C, pH 8.0) was 2.8 ± 0.2 s⁻¹ and the Km (BasE [3]; substrate of BasE, coupled assay, 25 °C, pH 8.0, nonvaried substrates saturating) was 300 ± 71 µM.

Nc1ncnc2c1ncn2[C@@H]1O[C@H](COS(=O)(=O)NC(=O)c2ccccc2O)[C@@H](O)[C@H]1OCCOCCOCCNC(=O)c1ccc2c(c1)C(=O)OC21c2ccc(O)cc2Oc2cc(O)ccc21 [Compound 9, 2′-O-{2-[2-(2-{[(fluorescein-5-yl)carbonyl]amino}ethoxy)ethoxy]ethoxy}-5′-O-[N-(2-hydroxybenzoyl)sulfamoyl]adenosine] gave a Kd (BasE [4]) of 0.144 ± 0.009 µM and a Kd (BasE [5]) of 0.084 ± 0.006 µM.

With O=C(O)c1ccccc1 [BA, benzoic acid] the loading (holo-BasF) was “partial”, the “kcat, fold decrease relative to DHB” value (BasE [3]) was roughly 10 fold and the “specificity constant, fold lower than DHB” value (BasE [3]) was “three orders of magnitude”. The “KM, fold change relative to DHB” value (BasE [3]) was roughly 100 fold.

In the case of O=C(O)c1cccc(O)c1O [DHB, 2,3-dihydroxybenzoic acid], the loading (holo-BasF) is listed as “full”, the Kd (BasE [6]) is listed as 2.63 µM and the Km (BasE [7]) is listed as 1.5 µM. The kcat (BasE [7]) was 3.5 s⁻¹.
